Assay results from ChEMBL document CHEMBL4680079, “Discovery of a Quinoline-4-carboxamide Derivative with a Novel Mechanism of Action, Multistage Antimalarial Activity, and Potent in Vivo Efficacy” (J Med Chem, 2016).
≈ marks a conversion by molar mass, not a printed value. Calls of active or inactive are those of the source. The calls are words filed in the database; no cut-off is given here.

Key:
MRC5 = assay: Antiproliferative activity against human MRC5 cells assessed as reduction in cell viability after 68 hrs by resazurin dye based fluorescence assay; settings: MRC5, 68 h
Method in brief: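 MRC-5 fibroblasts plated overnight as monolayers, exposed to compound pre-diluted in MEM for 68 h. Resazurin then added (final 50 μM) for 3 h, fluorescence read at ex 528/em 590 nm. Signal converted to % inhibition against high- and no-inhibition controls. Plates accepted at Z' > 0.5.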

Plasmodium berghei [1] = assay: Antiplasmodial activity against Plasmodium berghei infected in NMRI mouse assessed as reduction in parasitemia at 3 mg/kg, po QD for 4 days; assay type: functional; set-up: scale not given: the % may be the effect or the level left; settings: time 4 day
Method in brief: (§1)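 Female NMRI mice (n=3 per group, randomized, not blinded) infected with GFP-transfected P. berghei ANKA. Oral dosing once daily for 4 days in 10% DMSO/40% PEG400/50% water or HPMC suspension vehicle. Parasitaemia measured by flow cytometry on blood collected 96 h after infection. Mice watched for toxicity over 4 h post-dose each day.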

[2] = Volume of distribution at steady state in NMRI mouse at 1 mg/kg, iv administered as bolus dose by UPLC-MS/MS analysis; assay type: ADME, organism-based; settings: in vivo
Plasmodium berghei [3] = assay: Antiplasmodial activity against Plasmodium berghei ANKA infected in NMRI mouse assessed as survival days at 3 mg/kg, po QD for 4 days; assay type: functional; settings: time 4 day
Plasmodium yoelii = assay: Antiplasmodial activity against Plasmodium yoelli liver stage forms; assay type: functional, organism-based
[4] = Half-life in NMRI mouse at 1 mg/kg, iv administered as bolus dose by UPLC-MS/MS analysis; assay type: ADME, organism-based; settings: in vivo
[5] = Volume of distribution at steady state in Sprague-Dawley rat at 1 mg/kg, iv administered as bolus dose by UPLC-MS/MS analysis; assay type: ADME, organism-based; settings: in vivo, 1 mg/kg
Method in brief: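 Male Sprague Dawley rats (n=3/route) received an iv bolus solution at 1 mg free base/kg (5 mL/kg; 5% DMSO in saline). Blood sampled from 5 min to 30 or 48 h post-dose, mixed with two volumes water, frozen, then analysed by UPLC-MS/MS. Parameters derived from the blood concentration-time curve.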

[6] = biological target: Voltage-gated inwardly rectifying potassium channel KCNH2 (Homo sapiens, UniProt Q12809); assay: Inhibition of human ERG by IonWorks patch-clamp electrophysiology method
Method in brief: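 hERG K⁺ channel inhibition measured by IonWorks patch-clamp electrophysiology. Eight-point concentration-response curves made from 3-fold serial dilutions down from the maximum final assay concentration. Each curve generated on 2 occasions.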

[7] = Kinetic aqueous solubility of the compound by laser nephelometry; assay type: physicochemical; settings: read-out: Kinetic_solubility
Method in brief: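 Kinetic solubility measured by laser nephelometry. DMSO serial dilutions diluted into water to give final 100–5 μg/mL at 1.0% DMSO. Read immediately, in triplicate aliquots.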

Plasmodium falciparum [8] = assay: Antiplasmodial activity against drug resistant Plasmodium falciparum 7G8 by [3H]hypoxanthine incorporation assay; assay type: functional, organism-based
Method in brief: (§2)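 Strains (K1, W2, 7G8, TM90C2A, D6, V1/S resistant; NF54 sensitive) cultured by the Trager and Jensen method; EC50 determined in vitro from [3H]hypoxanthine incorporation.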

[9] = AUC in NMRI mouse at 3 mg/kg, po administered as gavage by UPLC-MS/MS analysis; assay type: ADME, organism-based; set-up: dose 3 mg/kg; settings: in vivo
[10] = Intrinsic clearance in CD1 mouse liver microsomes at 0.5 uM in presence of NADPH incubated upto 30 mins by UPLC-MS/MS analysis; assay type: ADME, Microsome; settings: 0.5 h
Method in brief: (§3)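 Compound at 0.5 μM incubated with female CD1 mouse, male Sprague-Dawley rat or pooled human liver microsomes (0.5 mg/mL, 50 mM potassium phosphate, pH 7.4). Reaction started with excess NADPH. Samples taken at 0-30 min, quenched in acetonitrile, analysed by UPLC-MS/MS. Verapamil used as control, single time course.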

Plasmodium berghei [11] = assay: Antiplasmodial activity against GFP-transfected Plasmodium berghei ANKA infected in NMRI mouse assessed as reduction in parasitemia by measuring effective dose administered once daily oral dose for 4 days; assay type: functional; settings: 96 h, time 4 day; method in brief: as §1
Plasmodium berghei [12] = assay: Antiplasmodial activity against Plasmodium berghei ANKA infected in NMRI mouse assessed as survival days at 1 mg/kg, po QD for 4 days; assay type: functional; settings: time 4 day
[13] = Cmax in Sprague-Dawley rat at 5 mg/kg, po administered via gavage by UPLC-MS/MS analysis; assay type: ADME, organism-based; set-up: route oral, dose 5 mg/kg; settings: in vivo
Method in brief: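 Male Sprague Dawley rats (n=3) gavaged with a solution at 5 mg free base/kg (10 mL/kg; 0.5% w/v HPMC, 0.4% v/v Tween 80, 0.5% v/v benzyl alcohol). Blood sampled at 5, 15, 30 min and 1, 2, 4, 6, 8, 24, 30, 48 h, diluted with two volumes water, analysed by UPLC-MS/MS.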

Plasmodium berghei [14] = assay: Antiplasmodial activity against Plasmodium berghei ANKA infected in NMRI mouse assessed as cure rate at 30 mg/kg, po QD for 4 days; assay type: functional, organism-based; settings: time 4.0 day; method in brief: as §1
Plasmodium falciparum [15] = assay: Antiplasmodial activity against chloroquine-sensitive Plasmodium falciparum 3D7 infected in human red blood cells assessed as growth inhibition by SYBR Green fluorescence assay; assay type: functional, organism-based, RBC; settings: 3D7, Erythrocyte
Method in brief: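 P. falciparum 3D7 grown in 5% human red cells in RPMI 1640 (pH 7.3) with 0.5% Albumax II, hypoxanthine and gentamicin at 37°C under 1% O₂/3% CO₂. Growth measured by SYBR green fluorescence (ex 485/em 528 nm), with mefloquine as assay control. EC50 calculated.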

[16] = Protein binding in CD1 mouse plasma measured after 5 hr by UPLC-MS/MS analysis based equilibrium dialysis method; assay type: ADME, cell-free; settings: CD1, mouse, read-out: PPB (converted)
Method in brief: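 Equilibrium dialysis of female CD1 mouse plasma spiked at 10 μg/mL (12-14 kDa membrane) against isotonic buffer for 5 h at ~37°C with shaking. Unbound fraction taken as the buffer/plasma peak-area ratio by UPLC-MS/MS. n=6 replicates, run in triplicate.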

Plasmodium berghei [17] = assay: Antiplasmodial activity against Plasmodium berghei ANKA infected in NMRI mouse assessed as reduction in parasitemia at 1 mg/kg, po QD for 4 days; assay type: functional; set-up: scale not given: the % may be the effect or the level left; settings: time 4 day; method in brief: as §1
[18] = Tmax in NMRI mouse at 3 mg/kg, po administered as gavage by UPLC-MS/MS analysis; assay type: ADME, organism-based; settings: in vivo
Plasmodium berghei [19] = assay: Antiplasmodial activity against Plasmodium berghei ANKA infected in NMRI mouse assessed as reduction in parasitemia at 10 mg/kg, po QD for 4 days; assay type: functional; set-up: scale not given: the % may be the effect or the level left; settings: time 4 day; method in brief: as §1
[20] = Intrinsic clearance in human liver microsomes at 0.5 uM in presence of NADPH incubated upto 30 mins by UPLC-MS/MS analysis; assay type: ADME, Microsome; settings: 0.5 h; method in brief: as §3
Plasmodium falciparum [21] = assay: Antiplasmodial activity against drug resistant Plasmodium falciparum V1/S by [3H]hypoxanthine incorporation assay; assay type: functional, organism-based; method in brief: as §2
[22] = Permeability of the compound at 10 uM incubated for 5 hrs by UPLC-MS/MS analysis based PAMPA method; assay type: ADME; settings: read-out: permeability
Method in brief: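 PAMPA run on a lipid-oil-lipid tri-layer filter at pH 7.4. Compound at 10 μM in PBS (DMSO ≤5%) in donor wells, PBS in acceptor wells, kept 5 h at room temperature. Both compartments quantified by UPLC-MS/MS. Data accepted only when recovery exceeded 70%.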

Plasmodium falciparum [23] = assay: Antiplasmodial activity against drug resistant Plasmodium falciparum K1 by [3H]hypoxanthine incorporation assay; assay type: functional, organism-based; method in brief: as §2
Plasmodium falciparum [24] = assay: Antiplasmodial activity against drug resistant Plasmodium falciparum W2 by [3H]hypoxanthine incorporation assay; assay type: functional, organism-based; method in brief: as §2

Chain of Voltage-gated inwardly rectifying potassium channel KCNH2 (Q12809 whole entry): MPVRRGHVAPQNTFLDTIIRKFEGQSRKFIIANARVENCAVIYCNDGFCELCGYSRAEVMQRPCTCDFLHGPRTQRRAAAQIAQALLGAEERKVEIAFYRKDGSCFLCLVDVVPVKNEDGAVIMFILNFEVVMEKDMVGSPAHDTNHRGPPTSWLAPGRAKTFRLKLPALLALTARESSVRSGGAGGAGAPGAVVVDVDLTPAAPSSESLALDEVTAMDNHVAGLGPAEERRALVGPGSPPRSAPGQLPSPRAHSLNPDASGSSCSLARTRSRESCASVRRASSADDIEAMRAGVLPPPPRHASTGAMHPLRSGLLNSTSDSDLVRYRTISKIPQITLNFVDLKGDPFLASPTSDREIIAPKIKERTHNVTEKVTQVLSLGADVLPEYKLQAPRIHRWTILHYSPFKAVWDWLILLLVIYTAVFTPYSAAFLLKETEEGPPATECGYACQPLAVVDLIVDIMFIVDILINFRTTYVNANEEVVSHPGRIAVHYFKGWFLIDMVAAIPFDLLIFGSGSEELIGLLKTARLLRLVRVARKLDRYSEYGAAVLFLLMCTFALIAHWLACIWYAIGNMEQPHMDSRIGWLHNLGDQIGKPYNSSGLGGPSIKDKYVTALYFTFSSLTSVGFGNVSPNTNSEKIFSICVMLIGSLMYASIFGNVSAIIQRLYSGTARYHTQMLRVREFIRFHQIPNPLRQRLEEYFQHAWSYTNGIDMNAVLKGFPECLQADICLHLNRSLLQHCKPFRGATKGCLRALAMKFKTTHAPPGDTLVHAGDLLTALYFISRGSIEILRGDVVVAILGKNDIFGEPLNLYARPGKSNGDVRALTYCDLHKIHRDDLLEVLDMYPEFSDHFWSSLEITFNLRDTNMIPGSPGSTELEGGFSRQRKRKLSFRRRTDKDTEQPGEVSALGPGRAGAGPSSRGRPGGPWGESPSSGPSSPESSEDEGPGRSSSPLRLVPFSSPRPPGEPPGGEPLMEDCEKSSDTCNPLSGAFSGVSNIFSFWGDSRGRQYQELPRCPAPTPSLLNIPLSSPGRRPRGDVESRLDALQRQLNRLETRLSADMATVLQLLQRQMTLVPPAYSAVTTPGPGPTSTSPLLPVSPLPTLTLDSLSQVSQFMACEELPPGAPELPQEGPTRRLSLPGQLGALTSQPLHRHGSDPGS

In the case of `O=C(NCCN1CCCC1)c1cc(-c2ccc(CN3CCOCC3)cc2)nc2ccc(F)cc12` [CABAMIQUINE], the EC50 (MRC5) is reported as 24000 nM, the Activity (Plasmodium berghei [1]) is reported as 99.9% and the Vdss [2] is reported as 15 L/kg. For the same compound, the Survival (Plasmodium berghei [3]) was 25 days, the EC50 (Plasmodium yoelii) was 1 nM and the t1/2 [4] was 16 h. The Vdss [5] was 15 L/kg, the IC50 [6] was 16000 nM and the solubility kinetic [7] was 216 µM (≈ 99.9 µg/mL). The EC50 (Plasmodium falciparum [8]) was 0.4 nM, the AUC [9] was 2990 ng·h/mL and the CLH [10] was under 0.5 mL/min/g. The ED90 (Plasmodium berghei [11]) was 0.1 mg/kg, the Survival (Plasmodium berghei [12]) was 14 days and the Cmax [13] was 180 ng/mL. For the same compound, the Activity (Plasmodium berghei [14]) was “Active”, the EC50 (Plasmodium falciparum [15]) was 1 nM and the fraction unbound at 5 h [16] was 0.37. The Activity (Plasmodium berghei [17]) was 99.9%, the Tmax [18] was 1 h and the Activity (Plasmodium berghei [19]) was 99.9%. For the same compound, the CLH [20] was “<= 1.1 ml/min/g”, the EC50 (Plasmodium falciparum [21]) was 0.7 nM and the Papp at 5 h, 10 µM [22] was 7.3 ×10⁻⁶ cm/s. It also gave an EC50 (Plasmodium falciparum [23]) of 0.4 nM and an EC50 (Plasmodium falciparum [24]) of 0.4 nM.
